Only some compounds are listed: those with a hit (about 3.7% of all), similar ones and a draw of the others.
KCNQ1 block: blocks the human KCNQ1 potassium channel. P51787. CHO-K1 KCNQ1, FluxOR thallium flux fluorescence; active compounds read high. B-score at 10 µM. 310,000 tested, 1.3% active. AID 2642;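 active = compounds whose thallium flux B-score, printed positive for inhibition, exceeds three library SD while starting fluorescence stays within three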;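 note: channel opened by potassium depolarization with thallium stimulus after 20 min compound exposure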
Target sequence (P51787 whole entry, looked up): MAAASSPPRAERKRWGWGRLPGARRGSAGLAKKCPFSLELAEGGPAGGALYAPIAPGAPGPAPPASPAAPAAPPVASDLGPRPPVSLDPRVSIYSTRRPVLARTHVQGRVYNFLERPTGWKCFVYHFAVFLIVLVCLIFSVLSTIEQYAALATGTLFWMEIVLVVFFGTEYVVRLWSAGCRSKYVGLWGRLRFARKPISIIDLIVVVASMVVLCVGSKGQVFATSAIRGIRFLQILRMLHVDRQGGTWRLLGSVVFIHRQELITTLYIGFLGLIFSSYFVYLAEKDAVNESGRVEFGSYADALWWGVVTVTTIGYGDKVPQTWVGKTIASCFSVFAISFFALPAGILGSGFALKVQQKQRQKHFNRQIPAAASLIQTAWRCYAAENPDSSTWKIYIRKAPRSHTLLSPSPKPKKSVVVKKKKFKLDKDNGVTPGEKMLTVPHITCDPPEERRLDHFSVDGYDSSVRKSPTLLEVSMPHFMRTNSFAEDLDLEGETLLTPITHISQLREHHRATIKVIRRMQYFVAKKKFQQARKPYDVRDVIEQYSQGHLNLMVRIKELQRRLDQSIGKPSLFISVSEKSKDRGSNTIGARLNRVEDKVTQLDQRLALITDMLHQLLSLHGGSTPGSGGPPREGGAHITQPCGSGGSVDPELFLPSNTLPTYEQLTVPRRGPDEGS
KCNK9 inh: blocks the human KCNK9 two-pore domain potassium channel; B-score at 10 µM; 310,000 tested, 1.2% active; AID 488922; HEK293 KCNK9, FluxOR thallium flux fluorescence; active compounds read low;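 active = ratio B-score over 3 SD below the library mean, with starting fluorescence within 5 SD of its mean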;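 note: negative B-score means less thallium flux so channel inhibition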
KCNQ1 act: potentiators or activators of human KCNQ1 potassium channel | P51787 | CHO-K1 KCNQ1, thallium flux FluxOR fluorescence; active compounds read high | B-score at 10 µM | 310,000 tested, 0.35% active;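 active = fluorescence ratio B-score, a plate-corrected score, at least three library SD, with initial intensity B-score within 5 SD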
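Assay system: CHO-K1 cells stably expressing KCNQ1. Medium: assay buffer for compound exposure, DMSO matched across wells. Timing: 37 °C overnight plating, 90-min dark dye load, 20-min compound pretreatment. Signal: kinetic FluxOR fluorescence, 10 s baseline plus 110 s post-stimulus.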
hERG rescue: shields human hERG channel from block by proarrhythmic agents; Q12809; CHO-hERG, FluxOR thallium flux, dofetilide IC70 present; activation (rescue from dofetilide block), less the hit threshold, % at 10 µM; 310,000 tested, 0.51% active;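 active = activation above the mean of controls blocked by dofetilide plus 5 SD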;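 note: thallium influx through hERG after potassium depolarization seen as dye fluorescence rise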
KCNK3 inh: human KCNK3 channel inhibition, primary screen. B-score at 10 µM. AID 602410. CHO-KCNK3 thallium flux, FluxOR fluorescence; active compounds read low. 340,000 tested, 0.84% active;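 active = B-score under library mean minus 4 SD, starting fluorescence ratio at most library mean plus 5 SD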;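 note: more negative B-score means stronger inhibition of thallium flux through KCNK3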
Kir21 inh: blocks the mouse Kir2.1 inward-rectifier potassium channel. P35561. HEK293-Kir2.1, FluxOR thallium flux fluorescence; active compounds read low. B-score at 10 µM. 310,000 tested, 0.85% active. AID 1672;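 active = fluorescence ratio B-score at or below minus 3 SD of library scores, with starting-brightness B-score within 2 SD, cut at about -4.2 in these data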;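 note: channel flux triggered by added potassium and thallium sulfate stimulus; B-score of peak minus minimum fluorescence over baseline after thallium stimulus; more negative B-score means stronger Kir2.1 block with less thallium influx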
KCNK9 inh conf: confirmation of human KCNK9 potassium channel inhibitors. shares compounds with KCNK9 inh. HEK293 KCNK9 cells, FluxOR thallium flux fluorescence. inhibition, % at 10 µM. 4,900 tested, 43% active;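 active = thallium signal inhibited by more than 5 SD of the compound-free buffer control wells, on both duplicate plates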;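 note: 0% = assay buffer control wells without compound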
Kir2-1 spec: selectivity of KCNK9 modulators against mouse Kir2.1; 4,900 tested, 4% active; shares compounds with KCNK9 inh; inhibition, % at 10 µM; Kir2.1 cells, FluxOR thallium flux fluorescence;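 active = thallium signal drop more than 5 SD beyond the mean of the no-compound control wells, seen in both duplicate plates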;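 note: signal is fluorescence rise after thallium addition divided by baseline fluorescence; plate controls were assay buffer only for no effect and full block by chlorpromazine control for full effect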
KCNK9 uninduced: non-induced cell nonspecific activity of KCNK9 modulators; shares compounds with KCNK9 inh; non-induced KCNK9-HEK293, FluxOR thallium flux; inhibition, % at 10 µM; 4,900 tested, 40% active;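 active = thallium signal drop beyond 5 SD of the untreated control mean, on both duplicate plates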;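 note: plate controls were buffer only IC0 wells for no effect and SID17386958 at its maximal inhibitory level for full effect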
The depositor's hits bear a star.

`CN(CC(=O)Nc1ccccc1Oc1ccccc1)Cc1ccccc1F` gave KCNQ1 block inactive, KCNK9 inh -13*, KCNQ1 act inactive, hERG rescue -20, KCNK3 inh inactive, Kir21 inh -5.1*, KCNK9 inh conf 78%*, Kir2-1 spec 47%* and KCNK9 uninduced 42%*.
Screening C=CCn1c(SCC(=O)Nc2ccc(C(=O)O)cc2)nnc1-c1cccnc1 returned KCNQ1 block inactive, KCNK9 inh inactive, KCNQ1 act inactive, hERG rescue -7, KCNK3 inh inactive and Kir21 inh -0.02.
For CCN(CC)CCNC(=O)C(=O)Nc1ccc2c(c1)N(S(=O)(=O)c1cccs1)CCC2 the results were KCNQ1 block inactive, KCNK9 inh inactive, KCNQ1 act inactive, hERG rescue -10, KCNK3 inh inactive and Kir21 inh 0.31.
Screening O=C(N/N=C/c1ccncc1)c1ccccc1OCc1ccc(Br)cc1 returned KCNQ1 block inactive, KCNK9 inh -8.9*, KCNQ1 act inactive, hERG rescue -9, KCNK3 inh inactive, Kir21 inh -0.74, KCNK9 inh conf inactive, Kir2-1 spec inactive and KCNK9 uninduced inactive.
Cc1ccc(N2C(=O)Nc3ccccc3C2(O)C(=O)N2CCN(c3ccccn3)CC2)cc1C (stereo not given) was read as KCNQ1 block inactive, KCNK9 inh inactive, KCNQ1 act inactive, hERG rescue -12, KCNK3 inh inactive and Kir21 inh 0.66.
CCOC(=O)CC(NCc1ccc(OC)c(OCC)c1)c1ccc(C)cc1 (stereo not given) was read as KCNQ1 block inactive, KCNK9 inh inactive, KCNQ1 act inactive, hERG rescue -8, KCNK3 inh inactive, Kir21 inh 0.01, KCNK9 inh conf inactive, Kir2-1 spec inactive and KCNK9 uninduced inactive.
`Nc1nnc(CSCc2ccc(Cl)cc2Cl)s1` gave KCNQ1 block inactive, KCNK9 inh inactive, KCNQ1 act inactive, hERG rescue -4, KCNK3 inh inactive and Kir21 inh -0.71.
For O=C(CC1Sc2ccccc2NC1=O)NCc1ccccc1 (stereo not given) the results were KCNQ1 block inactive, KCNK9 inh inactive, KCNQ1 act inactive, hERG rescue -10, KCNK3 inh inactive and Kir21 inh -0.89.
For CCc1cccc(C)c1N=Cc1c(O)c2ccccc2oc1=O the results were KCNQ1 block inactive, KCNK9 inh inactive, KCNQ1 act inactive, hERG rescue -2, KCNK3 inh inactive and Kir21 inh 0.54.
COc1cccc(C(=O)/C=C/c2ccc(N3CCCCC3)c([N+](=O)[O-])c2)c1 was read as KCNQ1 block inactive, KCNK9 inh -8.3*, KCNQ1 act inactive, hERG rescue -11, KCNK3 inh inactive, Kir21 inh 1.8, KCNK9 inh conf 36%*, Kir2-1 spec inactive and KCNK9 uninduced 35%*.
For COc1cc(C(=O)NC(=S)Nc2ccccc2N2CCCC2)cc(OC)c1OC the results were KCNQ1 block inactive, KCNK9 inh inactive, KCNQ1 act inactive, hERG rescue -11, KCNK3 inh inactive, Kir21 inh -0.27, KCNK9 inh conf inactive, Kir2-1 spec inactive and KCNK9 uninduced inactive.
CCOc1ccc(NC2=C(Cl)C(=O)N(C3CCCCC3)C2=O)cc1 was read as KCNQ1 block inactive, KCNK9 inh inactive, KCNQ1 act inactive, hERG rescue -4, KCNK3 inh inactive and Kir21 inh 0.45.
For Oc1ccc(/C=N/Nc2nc(N3CCCCCC3)nc(N3CCCCCC3)n2)c(O)c1 the results were KCNQ1 block inactive, KCNK9 inh inactive, KCNQ1 act inactive, hERG rescue -15, KCNK3 inh inactive and Kir21 inh 0.67.
`CCCn1c(C2CCCN2c2nc(C)cs2)nc2cc(Cl)c(Cl)cc21` (stereo not given) gave KCNQ1 block inactive, KCNK9 inh -9.5*, KCNQ1 act inactive, hERG rescue -8, KCNK3 inh inactive, Kir21 inh -0.25, KCNK9 inh conf inactive, Kir2-1 spec inactive and KCNK9 uninduced 34%*.
Screening CCCCOC(=O)Nc1nnc(SCCOc2ccc(C)cc2)s1 returned KCNQ1 block inactive, KCNK9 inh inactive, KCNQ1 act inactive, hERG rescue -13, KCNK3 inh inactive, Kir21 inh 0.7, KCNK9 inh conf inactive, Kir2-1 spec inactive and KCNK9 uninduced inactive.
For COc1ccc(-c2cc(-c3nnc(COC(=O)C4CC4)o3)c3ccccc3n2)cc1OC the results were KCNQ1 block inactive, KCNK9 inh inactive, KCNQ1 act inactive, hERG rescue -9, KCNK3 inh inactive and Kir21 inh 0.88.
CCOC(=O)COc1nc(-c2ccc(Cl)cc2)cc(-c2ccco2)c1C#N was read as KCNQ1 block inactive, KCNK9 inh inactive, KCNQ1 act inactive, hERG rescue 0, KCNK3 inh inactive and Kir21 inh -0.23.
`CCc1cc(C(c2cccc(OC)c2)N2CCOCC2)c(NC(=O)c2ccccc2)s1` (stereo not given) gave KCNQ1 block inactive, KCNK9 inh inactive, KCNQ1 act inactive, hERG rescue -14, KCNK3 inh inactive and Kir21 inh 0.01.
CC1(C)O[C@@H](CC(=O)O)[C@]23CO[C@H](C(=O)[C@]4(C)C2CC[C@@]2(C)[C@H](c5ccoc5)OC(=O)C5O[C@]524)[C@@H]13 (stereo not given in full) was read as KCNK3 inh inactive.
`S=C(NCCc1ccccc1)N1CCN(Cc2ccc(Cl)c(Cl)c2)CC1` gave KCNQ1 block inactive, KCNK9 inh inactive, KCNQ1 act inactive, hERG rescue -5, KCNK3 inh inactive, Kir21 inh 0.33, KCNK9 inh conf inactive, Kir2-1 spec inactive and KCNK9 uninduced 25%*.
Screening O=C(O)CC(Cc1ccccc1)c1ccc2c(c1)OCO2 (stereo not given) returned KCNQ1 block inactive, KCNK9 inh inactive, KCNQ1 act inactive, hERG rescue -16, KCNK3 inh inactive and Kir21 inh 0.03.

Compound activity as filed in PubChem BioAssay.
